Assay results reported in ChEMBL document CHEMBL3414458, “Discovery of novel 2,5-dioxoimidazolidine-based P2X(7) receptor antagonists as constrained analogues of KN62” (J Med Chem, 2015).
Activity calls are given as the source filed them. The rule behind the calls is not given here.

What was measured:
[1] = Cmax in rat at 10 mg/kg, ip; format: ADME, organism-based; parameters: dose 10 mg/kg, route intraperitoneal; conditions: in vivo
Summary of the method: (§1)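 Rats dosed 10 mg/kg intraperitoneally; plasma concentrations were measured, and absolute bioavailability was calculated relative to intravenous dosing.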

[2] = Half life in rat at 10 mg/kg, ip; format: ADME, organism-based; parameters: dose 10 mg/kg, route intraperitoneal; conditions: in vivo
P2X purinoceptor 7 [3] = molecular target: T1, P2X purinoceptor 7 (Homo sapiens, UniProt Q99572); test: Antagonist activity at P2X7 receptor in LPS/IFN-gamma-differentiated human THP1 cells assessed as inhibition of BzATP-induced IL-1beta release preincubated for 30 mins followed by BzATP induction measured after 30 mins by ELISA; format: cell-based, THP-1
T1 sequence (Q99572 whole entry): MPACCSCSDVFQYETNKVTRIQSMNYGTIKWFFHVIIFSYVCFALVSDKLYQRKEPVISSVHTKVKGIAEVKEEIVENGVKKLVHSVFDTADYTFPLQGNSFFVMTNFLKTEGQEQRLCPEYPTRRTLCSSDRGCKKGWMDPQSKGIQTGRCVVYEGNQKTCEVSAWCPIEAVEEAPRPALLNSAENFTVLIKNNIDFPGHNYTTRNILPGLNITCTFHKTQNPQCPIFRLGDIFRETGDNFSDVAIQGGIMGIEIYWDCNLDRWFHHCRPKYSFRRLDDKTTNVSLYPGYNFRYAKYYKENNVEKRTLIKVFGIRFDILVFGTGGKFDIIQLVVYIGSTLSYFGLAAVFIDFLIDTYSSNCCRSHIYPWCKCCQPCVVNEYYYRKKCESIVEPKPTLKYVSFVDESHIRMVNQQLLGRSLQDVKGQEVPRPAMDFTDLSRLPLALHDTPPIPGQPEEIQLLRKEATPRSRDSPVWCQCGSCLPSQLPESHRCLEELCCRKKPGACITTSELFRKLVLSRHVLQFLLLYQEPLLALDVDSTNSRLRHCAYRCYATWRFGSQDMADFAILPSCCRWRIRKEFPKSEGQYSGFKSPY
Summary of the method: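 Human THP-1 monocytes, LPS-primed, stimulated with BzATP; IL-1β release measured by ELISA. Active compounds were screened at 1 µM, and full concentration-response curves were run to obtain IC50.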

[4] = Bioavailability in rat at 10 mg/kg, ip; format: ADME, organism-based; conditions: in vivo; summary of the method: as §1
[5] = AUClast in rat at 20 mg/kg, iv; format: ADME, organism-based; parameters: time 0 - last, dose 20 mg/kg, route intravenous; conditions: plasma
Summary of the method: (§2)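 Rats were dosed with the test agent intraperitoneally or by intravenous injection. Drug levels were followed in plasma over time after dosing. Intravenous and intraperitoneal exposures were compared to give absolute bioavailability.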

P2X purinoceptor 7 [6] = molecular target: T2, P2X purinoceptor 7 (Mus musculus, UniProt Q9Z1M0); test: Antagonist activity at P2X7 receptor in LPS-primed mouse J774.A1 cells assessed as inhibition of ATP-induced IL-1beta release after 30 mins by ELISA; format: cell-based
T2 sequence (Q9Z1M0 whole entry): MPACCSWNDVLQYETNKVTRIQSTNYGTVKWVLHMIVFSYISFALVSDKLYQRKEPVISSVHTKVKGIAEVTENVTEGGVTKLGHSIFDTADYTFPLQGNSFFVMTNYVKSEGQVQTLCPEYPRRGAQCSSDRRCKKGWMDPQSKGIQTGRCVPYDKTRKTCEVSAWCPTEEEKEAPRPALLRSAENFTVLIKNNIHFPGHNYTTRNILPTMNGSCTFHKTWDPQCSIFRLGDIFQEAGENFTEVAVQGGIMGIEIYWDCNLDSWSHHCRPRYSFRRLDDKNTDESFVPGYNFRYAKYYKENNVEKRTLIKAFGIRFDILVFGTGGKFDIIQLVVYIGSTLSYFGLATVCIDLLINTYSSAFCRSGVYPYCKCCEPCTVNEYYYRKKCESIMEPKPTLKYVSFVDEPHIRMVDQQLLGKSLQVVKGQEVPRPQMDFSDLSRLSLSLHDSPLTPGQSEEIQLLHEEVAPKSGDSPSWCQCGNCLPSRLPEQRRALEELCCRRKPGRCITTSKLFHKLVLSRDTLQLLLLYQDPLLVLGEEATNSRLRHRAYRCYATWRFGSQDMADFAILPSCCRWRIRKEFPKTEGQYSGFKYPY
Summary of the method: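 J774.A1 mouse cells stimulated with 5 mM ATP; IL-1β release measured, with IC50 taken from concentration-response data.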

[7] = Terminal half life in rat at 20 mg/kg, iv; format: ADME, organism-based; parameters: dose 20 mg/kg, route intravenous; conditions: in vivo, read-out: beta t1/2
Summary of the method: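 Rats dosed intravenously; mean terminal half-life was derived from the plasma concentration decline.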

P2X purinoceptor 7 [8] = molecular target: T1, P2X purinoceptor 7; test: Antagonist activity at recombinant human P2X7 receptor expressed in HEK293 cells assessed as inhibition of BzATP-induced intracellular ethidium bromide uptake after 2 hrs by fluorescence assay; format: cell-based
Summary of the method: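 Human HEK293 cells stably expressing recombinant human P2X7; ethidium accumulation stimulated by BzATP was measured.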

[9] = AUClast in rat at 10 mg/kg, ip; format: ADME, organism-based; parameters: time 0 - last, dose 10 mg/kg, route intraperitoneal; conditions: plasma; summary of the method: as §2
P2X purinoceptor 7 [10] = molecular target: T1, P2X purinoceptor 7; test: Antagonist activity at human P2X7 receptor
[11] = molecular target: T3, P2X purinoceptor 7 (Homo sapiens) (UniProt Q99572); test: Antagonist activity at recombinant human P2X7 receptor expressed in HEK293 cells assessed as inhibition of BzATP-induced intracellular ethidium bromide uptake at 10 uM after 2 hrs by fluorescence assay; format: cell-based
T3 sequence (whole entry): T1 sequence (Q99572 whole entry)

[12] = molecular target: T4, P2X purinoceptor 7 (Rattus norvegicus) (UniProt Q64663); test: Antagonist activity at P2X7 receptor in neuropathic rat dorsal horn assessed as inhibition of long term potentiation-induced neropathic pain at 20 uM relative to control; conditions: Dorsal horn of spinal cord
T4 sequence (whole entry): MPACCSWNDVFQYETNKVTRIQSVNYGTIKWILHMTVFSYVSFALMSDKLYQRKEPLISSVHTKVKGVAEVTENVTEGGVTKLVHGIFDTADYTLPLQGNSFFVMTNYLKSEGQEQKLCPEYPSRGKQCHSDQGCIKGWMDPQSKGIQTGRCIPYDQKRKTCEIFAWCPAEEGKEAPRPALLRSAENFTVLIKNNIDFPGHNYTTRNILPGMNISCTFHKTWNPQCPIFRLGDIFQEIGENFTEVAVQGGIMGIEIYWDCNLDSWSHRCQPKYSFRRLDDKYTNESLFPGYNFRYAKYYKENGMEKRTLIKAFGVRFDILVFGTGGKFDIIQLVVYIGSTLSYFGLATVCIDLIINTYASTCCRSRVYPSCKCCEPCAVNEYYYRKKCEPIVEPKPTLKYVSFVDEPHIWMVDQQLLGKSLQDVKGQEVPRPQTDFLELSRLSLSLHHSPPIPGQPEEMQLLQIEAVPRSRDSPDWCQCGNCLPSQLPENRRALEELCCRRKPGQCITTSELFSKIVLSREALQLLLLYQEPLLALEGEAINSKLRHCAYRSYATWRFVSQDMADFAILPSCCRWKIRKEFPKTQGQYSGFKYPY
Summary of the method: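 Ex vivo spinal cord preparation: LTP-induced pain signalling recorded in the dorsal horn of neuropathic rats. Pregabalin served as the positive control.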

## O=C1NC(=O)N(C2CCN(C(=O)c3ccc(Cl)c(C(F)(F)F)c3)CC2)C1Cc1ccc(OS(=O)(=O)c2cccc3cnccc23)cc1 (racemic)
[1]
  Cmax: 400 ng/mL
[2]
  half-life: 2.15 h
P2X purinoceptor 7 [3]
  IC50: 50 nM
[4]
  bioavailability: 86%
[5]
  AUC(0-t): 3530 ng·h/mL
P2X purinoceptor 7 [6]
  IC50: 11800 nM
[7]
  half-life: 1.29 h
P2X purinoceptor 7 [8]
  IC50: 70 nM
[9]
  AUC(0-t): 1520 ng·h/mL

## O=C(N[C@@H](Cc1ccc(OS(=O)(=O)c2ccc([N+](=O)[O-])cc2)cc1)C(=O)N1CCN(C(=O)c2ccccc2)CC1)OCc1ccccc1
P2X purinoceptor 7 [10]
  IC50: 34 nM

## CC(C)(C)OC(=O)N1CCN(C(=O)[C@H](Cc2ccc(OS(=O)(=O)c3cccc4cnccc34)cc2)NS(=O)(=O)c2cccc3cnccc23)CC1
P2X purinoceptor 7 [10]
  IC50: 41 nM

## O=C1NC(=O)N(C2CCNCC2)C1Cc1ccc(OS(=O)(=O)c2cccc3cnccc23)cc1 (racemic)
[11]
  inhibition: inactive

## O=C1NC(=O)N(C2CCN(C(=O)C34CC5CC(CC(C5)C3)C4)CC2)C1c1ccc(OS(=O)(=O)c2cccc3cnccc23)cc1 (racemic)
[11]
  inhibition: 48%

## CC(C)C[C@H](CN)CC(=O)O
[12]
  inhibition: 31%

## O=C([C@@H]1Cc2ccc(OS(=O)(=O)c3cccc4cnccc34)cc2CN1S(=O)(=O)c1cccc2cnccc12)N1CCN(c2ccccc2)CC1
P2X purinoceptor 7 [10]
  IC50: < 1000 nM

## O=C(NCC12CC3CC(CC(C3)C1)C2)c1cc(CCCNCCCO)ccc1Cl
P2X purinoceptor 7 [6]
  IC50: > 60000 nM
